M1 antag – human CHRM1 antagonism; P11229; CHO-K1 hM1, Fluo-8 calcium fluorescence, ACh EC80 antagonist; inhibition, % at 3 µM; 1.3% of 360,000 active;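 active = percent inhibition above its own plate's cutoff, namely the mean of that plate's compound wells plus 3 SD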;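 note: peak over basal fluorescence ratio during 140 s after agonist addition; 0% = ACh EC80 plus DMSO and 100% = DMSO alone without agonist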
Target sequence (P11229 whole entry, looked up): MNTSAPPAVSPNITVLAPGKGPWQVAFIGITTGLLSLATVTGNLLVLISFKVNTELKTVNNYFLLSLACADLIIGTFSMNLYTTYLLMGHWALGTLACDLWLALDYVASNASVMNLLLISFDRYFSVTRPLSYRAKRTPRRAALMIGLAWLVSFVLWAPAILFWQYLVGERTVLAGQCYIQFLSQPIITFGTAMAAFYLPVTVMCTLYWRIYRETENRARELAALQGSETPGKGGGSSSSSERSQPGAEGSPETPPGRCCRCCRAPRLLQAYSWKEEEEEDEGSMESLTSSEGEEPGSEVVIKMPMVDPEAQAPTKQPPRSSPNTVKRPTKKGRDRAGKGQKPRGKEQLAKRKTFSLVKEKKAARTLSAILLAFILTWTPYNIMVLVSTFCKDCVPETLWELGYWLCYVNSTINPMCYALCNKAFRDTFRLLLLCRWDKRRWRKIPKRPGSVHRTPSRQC
M1 PAM – human CHRM1 positive allosteric modulation; CHO-K1 hM1, Fluo-8 calcium fluorescence, ACh EC20; 0% = ACh EC20, 100% = maximal ACh; activation, % at 3 µM; 0.088% of 360,000 active; P11229; in the data active = activation above about 19%, passing the limit was not always enough
M5 antag – antagonists of human muscarinic M5 receptor (CHRM5); P08912; CHO-hM5 cells, Fluo-8 calcium fluorescence, ACh EC80; AID 624040; inhibition, % at 3 µM; 0.59% of 360,000 active;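 active = inhibition above a per-plate cutoff, the mean of that plate's test compounds plus 3 SD, cut at about 27% in these data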;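 note: 0% = acetylcholine EC80 with DMSO and 100% = DMSO without agonist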
CHRM5 PAM – CHRM5 positive allosteric modulation. CHO-K1 hM5, Fluo-8 calcium, ACh EC20 PAM; 0% = ACh EC20, 100% = ACh EC100. activation, % at 3 µM. 0.3% of 360,000 active;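 active = activation above the run cutoff, the mean activation of all test compounds plus 3 SD, cut at about 18% in these data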
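Measured by: Fluo-8 calcium fluorescence; material: human M5 receptor in CHO-K1 cells; schedule: Post-acetylcholine fluorescence recording 140 s; benchmarks: low control EC20 acetylcholine (0%), high control EC100 acetylcholine (100%); read-out: Max/basal fluorescence ratio as % of EC20–EC100 ACh window; compound: single dose, 3 µM nominal final test concentration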
M1 ag – agonists of human M1 muscarinic receptor; activation, % at 3 µM; 0.33% of 360,000 active; P11229; CHO-K1 hM1, Fluo-8 calcium fluorescence, agonist mode; 0% DMSO, 100% acetylcholine EC100;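 active = activation above the run's mean compound activation plus 3 SD, cut at about 16% in these data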;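 note: peak over basal fluorescence ratio within a 140 s kinetic read after compound addition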
CHRM5 agonist – CHRM5 agonism in calcium assay | P08912 | CHO-K1 hM5 cells, Fluo-8 calcium fluorescence; 0% DMSO wells, 100% maximal acetylcholine response | activation, % at 3 µM | 0.19% of 360,000 active;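 active = activation above the run's mean over test compounds plus 3 SD, cut at about 23% in these data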;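 note: signal is peak over basal fluorescence ratio across the kinetic read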
Numbers without * were called inactive; x = not tested or not shown. Hits are enriched below; roughly 2% of the tested compounds scored in any of these assays.

SMILES | M1 antag | M1 PAM | M5 antag | CHRM5 PAM | M1 ag | CHRM5 agonist
Cc1ccsc1C(=O)N1CCC1(C)C(=O)NS(=O)(=O)c1ccc(Br)cc1 (stereo not given) | -9.9 | 7.0 | 5.2 | -2.9 | -1.8 | 1.6
COc1cc(C=NN2CCCCC2)cc(OC)c1OC | 5.4 | -8.1 | 5.4 | -4.7 | 24.9* | 26.5*
CCOC(=O)[C@H]1[C@H]2COc3cc(OC)ccc3[C@@H]2N2C(=O)CN(CC3CCCO3)C(=O)[C@@]12C (stereo not given in full) | 0.3 | 2.0 | 12.2 | -4.3 | -3.9 | 1.5
N#CC1C=Cc2c(ccc3ccccc23)N1C(=O)c1ccccc1 (stereo not given) | -8.8 | 8.1 | 10.2 | 0.9 | -7.3 | -5.2
CCN1/C(=C/c2ccc3cc(C)cc(C)c3[n+]2CC)Sc2cc(C)ccc21 | 54.8* | -13.2 | 31.1* | -23.4 | 17.9* | 5.0
COc1cc(S(=O)(=O)NCc2ccncc2)ccc1Br | 22.6 | -5.0 | 35.3* | -16.0 | 6.2 | 2.1
O=C1OC(N2C(=O)CC[C@H]2C(=O)NCC2CCCO2)c2ccccc21 (stereo not given in full) | 102.5* | 1.9 | 8.2 | 4.3 | -4.5 | 4.5
Cc1cc(-c2ccc(S(=O)(=O)N3CCN(C)CC3)s2)on1 | -9.0 | 5.0 | 35.3* | -12.8 | -2.1 | -8.2
Cc1cccc(NC(=O)CCc2ccccc2)c1C | -11.3 | 16.4 | -17.6 | 25.6* | -2.2 | 0.2
COc1ccc(S(=O)(=O)N(CC(=O)Nc2ccc3c(c2)OCO3)c2ccccc2OC)cc1 | 31.4* | -8.8 | 14.8 | -15.7 | 0.3 | 0.8
COc1cc(C=O)ccc1OC(=O)c1cccnc1 | -13.9 | 20.4 | 29.8* | -13.8 | 6.8 | -2.1
O=C(/C(N=Nc1cccc([N+](=O)[O-])c1)=C(/O)c1ccc(Br)cc1)C(F)(F)F | 47.7* | -20.2 | 23.9 | -19.7 | -1.4 | 4.4
O=C(COc1ccc(Br)cc1CO)Nc1ccc(S(=O)(=O)N2CCCC2)cc1 | 58.3* | -26.1 | 8.2 | -8.8 | -3.4 | 1.7
N#Cc1ccc(NC(=O)Nc2ccc(Cl)cc2)cc1 | 32.1* | -13.0 | 17.4 | -25.6 | 9.0 | 6.7
Cc1ccccc1Cn1nnc(C(=O)Nc2ccc3c(c2)OCCO3)c1N | -0.6 | 2.2 | 2.9 | 6.9 | 3.9 | 6.6
CC1=C(C(=O)N2CCCCCC2)CC(CC(=O)NCC2CCCCC2)C(=O)N1Cc1ccc(F)cc1 (stereo not given) | x | x | -12.5 | 0.2 | x | -0.6
COCCC(=O)N1CCCC(CNS(=O)(=O)c2ccc(OC)cc2)C1 (stereo not given) | -1.4 | 7.4 | 5.7 | 2.1 | -0.2 | 5.0
COc1ccc(C(=O)Nc2cccc([N+](=O)[O-])c2)cc1Br | -8.1 | 0.5 | 5.7 | -0.3 | -5.6 | -2.4
CC(Sc1ccc(Cl)cc1)C(=O)N(C)CC(=O)Nc1ccc(N2CCOCC2)cc1 (stereo not given) | 18.4* | -7.1 | -3.0 | -8.3 | -1.7 | 3.0
COc1ccc2c(c1)C(=O)c1ccccc1CO2 | -27.9 | 7.8 | 0.3 | 6.9 | -5.8 | -5.1
COc1ccc(-c2sc3cc4c(cc3c2-c2ccc(OCCN3CCCCC3)cc2)OCO4)cc1 | -4.2 | 1.1 | -6.3 | 2.6 | -4.5 | -1.7
CCOC(=O)C1CCCN(C2=NC(=O)/C(=C/c3ccc(N(C)C)cc3)S2)C1 (stereo not given) | 2.0 | -1.5 | 6.8 | -6.8 | 24.4* | 11.4
COc1ccc(N(CC(=O)NCc2ccc(Cl)cc2)S(=O)(=O)c2c(C)n[nH]c2C)cc1 | 0.0 | 2.6 | 29.6* | -9.3 | -1.8 | -4.5
c1ccc(-c2cncnc2)cc1 | 2.6 | 0.1 | -9.2 | 19.7* | -1.1 | 6.6
CC1(C(=O)NCc2ccccc2)CSCC(=O)N1CCOc1ccccc1 (stereo not given) | x | x | -6.9 | 4.7 | x | -2.4
SMILES | M1 antag | M1 PAM | M5 antag | CHRM5 PAM | M1 ag | CHRM5 agonist
CCOc1ccc(NC(=O)CN(C)C(=O)c2cccnc2Sc2ccc(C)c(C)c2)cc1OCC | -4.1 | 12.7 | -1.6 | 22.2* | 1.2 | 1.6
COc1ccc(C(=O)NNC(=S)NC(=O)c2ccc(F)cc2)cc1Br | 34.9* | -26.6 | 1.7 | -27.9 | 88.1* | 67.6*
COc1cc(-c2noc(C)c2-c2ccc3[nH]ccc3c2)cc(OC)c1OC | 6.7 | 3.3 | 18.1 | -22.6 | -2.1 | -3.3
Cc1cc(N2Cc3ccccc3C2)ccc1C=O | -15.7 | 15.7 | 38.5* | -5.2 | 0.7 | 14.8
CCc1nc2c(OCCOc3ccc(F)cc3)cccn2c1N(C=O)Cc1ccc(OC)cc1 | -13.7 | -1.1 | 0.8 | -1.7 | -6.9 | -2.3
Cc1cccc(C(=O)OC(C)C(=O)Nc2ccc(S(=O)(=O)N3CCCC3)cc2)c1O (stereo not given) | 29.2* | -16.0 | 16.8 | -27.9 | -5.0 | -2.6
CSc1ccccc1OCc1cc(C(=O)N2CCCC(C)C2)no1 (stereo not given) | 1.1 | 4.4 | -6.3 | -4.1 | -5.1 | -5.1
Cn1c(=O)c2c(nc(NCc3ccco3)n2C)n(C)c1=O | -8.9 | 3.2 | 3.4 | -2.9 | -6.4 | -1.4
COCc1cccc(-c2csc(C(C)(NC(C)=O)c3ccc(OC)cc3)n2)c1 (stereo not given) | 8.6 | -9.0 | 0.0 | -1.6 | -2.5 | 4.0
Cc1ccc(NS(=O)(=O)c2cc(Br)cnc2N)cc1C | 99.5* | -24.4 | 99.6* | -18.3 | -6.1 | -9.7
Cc1ccc(C)c(N2CCN(C(=O)COc3cc(=O)n(C)c4ccccc34)CC2)c1 | 14.2 | -7.2 | 2.5 | -9.8 | 0.3 | 3.3
CN(CC(=O)Nc1c(Cl)cccc1Cl)CC(=O)N1CCc2ccccc21 | 4.3 | -7.4 | 8.3 | -7.5 | 11.4 | 2.7
O=C(c1ccc(Cl)cc1)C(CN1CCCC1)c1ccccc1 (stereo not given) | 38.4* | -25.2 | 5.3 | 0.4 | -9.0 | -19.8
O=C(NCCCCc1ccccc1)c1ccccc1Cl | -14.1 | 8.8 | 11.2 | -5.5 | -3.8 | -2.3
COc1cc(/C=N/NC(=O)c2nc3ccccn3c2C)cc(OC)c1O | -6.8 | 4.6 | -4.5 | 18.6* | -4.1 | 1.9
COc1ccc(N(CC(=O)NCc2ccc(F)cc2)S(=O)(=O)c2c(C)n[nH]c2C)cc1 | -17.7 | 13.7 | 5.7 | 3.2 | -2.8 | -2.3
CN(CC(=O)Nc1ccc(C#N)cc1)Cc1ccc(Cl)cc1Cl | 10.1 | -11.9 | 27.2* | -22.9 | -4.0 | -6.2
O=C(Nc1ccc(Oc2ccccc2)cc1)C1CCN(c2c3c(nc4ncnn24)CCC3)CC1 | 36.1* | -15.7 | 5.7 | -12.2 | 1.1 | -13.7

Assay outcomes: PubChem, The Scripps Research Institute Molecular Screening Center
